Source: publication PMC4130904 (The Prostate, 2014)
“And” between values parts separate entries of the source, which are not always exact repeats. Equal values may be shown once. Non-standard residues stand in square brackets, D forms with d. Residues, ends and D or L forms follow the SMILES beside them. No end group written: not given here. *: point of attachment. X1 = C/C=C(/C)C(=O)O[C@H]1C(C)=C2[C@H]([C@@H]1OC(=O)CCCCCCC)[C@@](C)(OC(C)=O)C[C@H](OC(=O)CCCCCCCCCCCN*)[C@@]1(O)[C@H]2OC(=O)[C@@]1(C)O; A12ADT = thapsigargin analog A12ADT

Key:
[1] = Hydrolysis of prodrugs in mouse plasma ex vivo; assay type: in vitro ADME; conditions: 100 µM prodrug, 37°C, 24 hrs
Procedure, shortened: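 Plasma was taken by intra-cardiac puncture from fully anesthetized mice. Prodrugs were added at 100 µM final and incubated at 37°C for 24 hrs with shaking. Active drug (A-, S-, E-12ADT) was measured by LCMS at 0 and 24hrs.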

[2] = Tumor pharmacokinetics of prodrug activation in MCF-7 xenografts; assay type: in vivo, mouse
Procedure, shortened: (§1)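 Mice were dosed IV and bled by cardiac puncture under anesthesia to give heparinized plasma; naive-mouse plasma served as control, and tissues and tumors were harvested. Samples were deproteinated in acetonitrile with 0.1% FA, with L12ADT at 1 µM as internal standard. Calibration standards ran 100pM–100 µM. Samples were analysed by reversed-phase LCMS (positive-mode MRM). Terminal t1/2 came from the terminal slope of log-linear concentration–time plots.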

[3] = Plasma pharmacokinetics of prodrugs and active drug after IV dosing; assay type: in vivo, mouse
Procedure, shortened: as §1

[4] = cited from earlier work
[5] = Body weight loss in treated LNCaP xenograft-bearing mice; assay type: in vivo, mouse
[6] = tested on: LNCaP human prostate cancer xenografts; assay: LNCaP xenograft efficacy study, comparison to docetaxel; assay type: in vivo, mouse; conditions: prodrug 10 nmoles IV days 0, 1, 2; docetaxel 12 mg/kg/dose IV days 0, 3, 6
Procedure, shortened: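 Six-week-old male nude mice (n = 10/group) received subcutaneous rear-flank injections of LNCaP cells at 2.0 × 10⁶ per 100 µL of 60% Matrigel in HBSS. Prodrug was given IV at 6.8 mg/kg/dose (10 nmoles) on days 0, 1, 2. Docetaxel was given IV at 12 mg/kg/dose […] on days 0, 3, 6 for one cycle. Tumor volume (0.5236 × L × W × H) was measured weekly by calipers, and body weight was tracked.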

[7] = target: T1, FAP (Homo sapiens, UniProt Q12884); assay: FAP-mediated hydrolysis of prodrugs ex vivo; assay type: biochemical
T1 sequence (Q12884 26-760 limits assumed): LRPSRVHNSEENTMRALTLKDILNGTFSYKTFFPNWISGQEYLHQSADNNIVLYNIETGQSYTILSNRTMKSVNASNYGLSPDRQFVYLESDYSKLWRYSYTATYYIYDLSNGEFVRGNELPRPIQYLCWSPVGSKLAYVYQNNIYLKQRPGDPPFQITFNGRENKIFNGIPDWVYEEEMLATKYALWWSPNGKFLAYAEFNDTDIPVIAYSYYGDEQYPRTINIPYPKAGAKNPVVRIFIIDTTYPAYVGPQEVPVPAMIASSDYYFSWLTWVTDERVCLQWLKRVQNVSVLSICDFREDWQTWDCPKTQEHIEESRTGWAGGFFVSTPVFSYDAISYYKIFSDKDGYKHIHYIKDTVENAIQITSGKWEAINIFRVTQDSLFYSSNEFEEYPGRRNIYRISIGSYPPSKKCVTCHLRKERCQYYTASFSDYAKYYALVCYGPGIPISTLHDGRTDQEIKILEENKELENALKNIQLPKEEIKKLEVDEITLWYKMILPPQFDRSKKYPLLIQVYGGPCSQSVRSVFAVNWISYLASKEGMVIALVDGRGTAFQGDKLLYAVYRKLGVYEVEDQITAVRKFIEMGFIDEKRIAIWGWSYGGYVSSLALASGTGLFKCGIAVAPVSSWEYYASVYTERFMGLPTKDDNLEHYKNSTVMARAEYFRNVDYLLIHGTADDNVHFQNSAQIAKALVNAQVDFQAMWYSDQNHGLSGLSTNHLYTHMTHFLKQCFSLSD
Procedure, shortened: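 Recombinant FAP was expressed in Schneider's S2 cells and purified from the culture supernatant. Prodrugs at […] were held in FAP buffer (100mM NaCl, 100mM Tris, pH 7.8) with 10% DMSO, with or without 200nM FAP, at 37°C for 24hrs with shaking. Active drug (A-, S-, E-12ADT) was measured by LCMS at 0, 4 and 24hrs.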

C/C=C(/C)C(=O)O[C@H]1C(C)=C2[C@H]([C@@H]1OC(=O)CCCCCCC)[C@@](C)(OC(C)=O)C[C@H](OC(=O)CCCCCCCCCCCNC(=O)[C@H](CO)NC(=O)[C@H]1CCCN1C(=O)CNC(=O)[C@@H](NC(=O)[C@H](CCC(=O)O)NC(=O)CNC(=O)[C@H](CCCNC(=N)N)NC(=O)[C@@H](N)CCC(=O)O)[C@@H](C)O)[C@@]1(O)[C@H]2OC(=O)[C@@]1(C)O [ERGETGp-S12ADT] (H-ERGETG[dP]S-X1; N-terminus assumed)
active drug generation in mouse plasma ex vivo [1]: no active drug generated | active species detectable in tumors [2]: only 12ADT is detectable | total active drug concentration in tumor, fold lower than from ERGETGP-S12ADT [2]: ~ 7 fold | 12ADT levels in mouse plasma as part of total administered dose ([3]; in vivo after IV dosing): < 0.01% | Cmax ([3]; mouse, plasma, iv): 35 to 40 µM | Tmax ([3]; mouse, plasma, iv): ≤ 1 h | half-life ([3]; mouse, plasma, iv, half-life (t1/2) in mouse plasma, full-length prodrug, single IV dose): 4 to 5 h | clearance from circulation ([3]; single IV dose): almost entirely cleared from circulation by 24 hrs

C/C=C(/C)C(=O)O[C@H]1C(C)=C2[C@H]([C@@H]1OC(=O)CCCCCCC)[C@@](C)(OC(C)=O)C[C@H](OC(=O)CCC)[C@@]1(O)[C@H]2OC(=O)[C@@]1(C)O [TG, Thapsigargin]
therapeutic benefit at the maximally-tolerated dose (MTD) [4]: no therapeutic benefit

CC(=O)O[C@@]12CO[C@@H]1C[C@H](O)[C@@]1(C)C(=O)[C@H](O)C3=C(C)[C@@H](OC(=O)[C@H](O)[C@@H](NC(=O)OC(C)(C)C)c4ccccc4)C[C@@](O)([C@@H](OC(=O)c4ccccc4)[C@H]21)C3(C)C [docetaxel]
recovery of body weight ([5]; over the course of the experiment): did not recover | total body weight lost following therapy ([5]; prodrug IV days 0, 1, 2, docetaxel IV days 0, 3, 6): ~ 30% and 30% | anti-tumor effect against LNCaP xenografts [6]: comparable anti-tumor effect

ASGPAGP-A12ADT: FAP-activated prodrug: peptide ASGPAGP coupled to thapsigargin analog A12ADT
active drug (S- or A12ADT) released in the presence of FAP ([7]; 200nM FAP, FAP buffer pH 7.8, 37°C, up to 24hrs, LCMS): 2 µM | stability in the absence of FAP ([7]; FAP buffer without FAP, data not shown): completely stable
